# RGS4 act = RGS4 potentiation or activation. 310,000 compounds, 0.92% hits. B-score at 10 µM. HEK293 M3R/inducible RGS4, carbachol calcium flux Fluo4; active compounds read low;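 active = B-score of the integrated calcium signal more than 4 SD below the library mean, with starting fluorescence not abnormally high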;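 also: negative B-score means reduced calcium response which marks RGS4 activation or potentiation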
#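 Assay system: HEK293 FlpIn-TREx cells, stable M3R, doxycycline-inducible RGS4 / Probe or stimulus: carbachol, ECmax concentration / Times: overnight RGS4 induction, 30 min dye load 37 °C, 20 min compound RT / Signal: kinetic calcium fluorescence imaging with Fluo4-AM dye, 2 µM / Measure: Agonist-evoked peak-minus-minimum fluorescence over baseline, integrated ratio, B score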
# Kir21 block = blocks the mouse Kir2.1 inward-rectifier potassium channel. AID 1672. 310,000 compounds, 0.85% hits. P35561. HEK293-Kir2.1, FluxOR thallium flux fluorescence; active compounds read low. B-score at 10 µM;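 active = fluorescence ratio B-score at or below minus 3 SD of library scores, with starting-brightness B-score within 2 SD, cut at about -4.2 in these data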;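 also: channel flux triggered by added potassium and thallium sulfate stimulus; B-score of peak minus minimum fluorescence over baseline after thallium stimulus; more negative B-score means stronger Kir2.1 block with less thallium influx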
# Target sequence (P35561 whole entry, looked up): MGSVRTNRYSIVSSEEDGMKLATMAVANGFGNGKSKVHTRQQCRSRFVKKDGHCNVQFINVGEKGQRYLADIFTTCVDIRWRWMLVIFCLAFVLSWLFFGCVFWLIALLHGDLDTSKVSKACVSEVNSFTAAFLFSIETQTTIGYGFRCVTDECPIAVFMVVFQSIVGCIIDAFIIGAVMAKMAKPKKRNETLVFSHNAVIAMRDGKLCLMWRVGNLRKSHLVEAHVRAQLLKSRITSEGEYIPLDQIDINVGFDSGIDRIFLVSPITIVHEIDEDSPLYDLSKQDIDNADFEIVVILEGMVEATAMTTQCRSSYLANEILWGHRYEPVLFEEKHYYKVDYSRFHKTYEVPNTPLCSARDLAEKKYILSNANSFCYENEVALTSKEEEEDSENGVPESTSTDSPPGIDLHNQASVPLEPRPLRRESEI
# MrgX1 agonist = agonists of human MrgX1 receptor | B-score at 10 µM | 310,000 compounds, 0.44% hits | MrgX1-HEK293 cells, Fluo-4 calcium fluorescence, agonist mode; active compounds read high;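 active = calcium response B-score plate-corrected fluorescence ratio at least 3 library SD, with starting fluorescence B-score inside 5 SD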
#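 Assay system: MrgX1-expressing HEK293 cells / Amount: fifteen thousand cells per well / Doses: test compound in the initial addition of three / Timing: cells plated overnight, dye loaded 0.5 h 37 °C, 0.5 h room temperature / Technique: kinetic calcium dye fluorescence, Fluo-4 NW / Control set: positive and negative controls per plate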
# RGS4 inh = inhibitors of human RGS4. HEK293 M3R/RGS4 inducible, Fluo-4 calcium flux; active compounds read high; triggered by carbachol at its EC20. P49798. B-score at 10 µM. 310,000 compounds, 0.45% hits;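 active = B-score, a plate-corrected calcium signal, over three deviations above library mean, with baseline fluorescence within five deviations of library mean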;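 also: RGS4 expression induced by doxycycline in cells with stable M3 receptor; B-score is computed from the integrated fluorescence ratio over baseline after carbachol; higher B-score means a larger calcium signal and so more RGS4 inhibition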
# Target sequence (P49798 whole entry, looked up): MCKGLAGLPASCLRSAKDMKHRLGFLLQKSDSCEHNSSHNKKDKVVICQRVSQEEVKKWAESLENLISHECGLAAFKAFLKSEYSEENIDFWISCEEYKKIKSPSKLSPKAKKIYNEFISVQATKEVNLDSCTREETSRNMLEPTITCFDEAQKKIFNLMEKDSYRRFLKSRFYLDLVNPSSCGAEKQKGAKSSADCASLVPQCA
# MrgX1 allo act = allosterically activates human MrgX1 receptor signaling; Q96LB2; MrgX1-HEK293, Fluo-4 calcium flux, FDSS; active compounds read high; 310,000 compounds, 0.63% hits; B-score at 10 µM; AID 588675;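 active = plate-corrected calcium response at least 3 library SD above typical, normal starting fluorescence, not activating the receptor alone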;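 also: compound read alongside a low EC10 to EC30 dose of BAM8-22 agonist; peak minus trough fluorescence over baseline measured at the second addition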
# MrgX1 antag = antagonists of human MrgX1 receptor | 310,000 compounds, 1.3% hits | Q96LB2 | MRGX1-HEK293 calcium flux, Fluo-4, BAM8-22 antagonism; active compounds read low | B-score at 10 µM;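 active = calcium-response B-score plate-corrected more than 3 library SD below zero, starting fluorescence within 5 deviations, no agonist response on first addition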;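 also: peak minus trough fluorescence over baseline after final BAM8-22 challenge near maximal dose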
# MrgX1 antag conf = confirmation of human MrgX1 receptor antagonists. 2,300 compounds, 19% hits. MrgX1-HEK293, BAM8-22 calcium flux, Fluo-4; active compounds read low. AID 602420. remaining BAM8-22 calcium response % of control (active compounds read low), % at 10 µM. shares compounds with MrgX1 antag;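 active = remaining agonist calcium response no higher than 100% minus 3 SD of agonist-only control wells, with starting fluorescence near control levels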;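 also: agonist BAM8-22 given at a near maximal EC90 to ECmax level; peak minus minimum fluorescence divided by baseline after agonist addition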
# HEK293 Ca flux = MrgX1 antagonist counter-screen hit in parental HEK293 cells | shares compounds with MrgX1 antag | Fluo-4 calcium fluorescence, FDSS | fluorescence ratio F(max-min)/F0 at 10 µM | 4,000 compounds, 2% hits;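 active = duplicate-averaged calcium fluorescence ratio at least three times the standard deviation of buffer wells, a nonspecific response in parental cells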
# HEK293 Ca counter = MrgX1 allosteric activator counter-screen hit in parental HEK293 cells; AID 624114; parental HEK293 calcium flux, Fluo-4 fluorescence ratio; active compounds read high; fluorescence ratio F(max-min)/F0 at 10 µM; shares compounds with MrgX1 antag; 4,000 compounds, 0.4% hits;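 active = calcium fluorescence ratio, averaged over duplicates, at least 3 SD of the buffer-well ratio, meaning a nonspecific response in receptor-free cells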;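 also: untransfected parental HEK293 lacking MrgX1 used as counterscreen for MrgX1 allosteric activators; fluorescence change taken during the second addition on a kinetic imager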
# HEK293 Ca cntr2 = counter-screen for MrgX1 activators: effect in parental HEK293 cells. 4,000 compounds, 8.7% hits. Fluo-4 calcium fluorescence (FDSS); active compounds read high. fluorescence ratio F(max-min)/F0 at 10 µM. shares compounds with MrgX1 antag;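 active = calcium fluorescence ratio at least three times the spread of buffer wells, meaning a non-specific response in parental cells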
# Numbers without * were called inactive; i = inactive; nt = no result given. This is a sample that favours compounds with a hit; in the whole collection about 4.1% have one here.
SMILES,RGS4 act,Kir21 block,MrgX1 agonist,RGS4 inh,MrgX1 allo act,MrgX1 antag,MrgX1 antag conf,HEK293 Ca flux,HEK293 Ca counter,HEK293 Ca cntr2
CCCNc1c(F)c(F)c2c(C)c3ccccc3nc2c1F,-7.5*,-1.9,i,i,i,-6*,i,0.36*,i,90*
O=C(O)c1ccc(Br)c(S(=O)(=O)N2CCCC2)c1,i,-0.89,i,i,i,-5.6*,i,i,i,i
Oc1ccccc1NCC(O)Cn1ccc2ccccc21 (centres undefined),i,-1.9,i,i,i,-5.3*,i,i,i,i
C/C(=N\N1CCN(C2c3ccccc3-c3ccccc32)CC1)c1ccncc1,i,-1.3,i,i,i,i,nt,nt,nt,nt
CC(C)(C)c1ccc(OCCC(=O)OCC(=O)NC2CCS(=O)(=O)C2)cc1 (centres undefined),i,1.4,i,i,i,-5.3*,i,i,i,i
O=C(c1ccco1)N1N=C(c2ccc3nccnc3c2)CC1c1ccccc1 (centres undefined),i,1.5,i,i,i,i,nt,nt,nt,nt
CS(=O)(=O)N(CCc1ccccc1)CC(=O)NCC1CCCO1 (centres undefined),i,-0.29,i,i,i,-6.7*,i,i,i,i
COc1cc2nc(Nc3ccc(F)cc3)nc(N)c2cc1OC,i,-5.9*,i,i,i,-6.1*,66%*,i,i,i
CC(C)Sc1nc(C(F)(F)F)cc(=O)n1-c1ccccc1,i,-4.4*,i,i,i,-8.2*,i,i,i,i
CCN(CC(=O)NCc1ccc(F)cc1)C(=O)c1cc2ccccc2o1,i,-0.78,i,i,i,i,nt,nt,nt,nt
CCOC(=O)N1CCN(C(=O)Nc2ccccc2Cl)CC1,i,1.3,i,i,i,i,nt,nt,nt,nt
O=c1cc(C(F)(F)F)[nH]c2ccc(C(F)(F)F)cc12,i,-0.94,i,i,i,-4.7*,i,i,i,i
CC(=O)NC1CC2CCCC(C1)N2S(=O)(=O)c1ccccc1 (centres undefined),i,-1.6,i,i,i,-8.8*,i,i,i,i
COc1cc(NC(=O)CC(C)C)ccc1NC(=O)c1ccco1,i,0.73,i,i,i,-5.2*,i,i,i,i
Cn1nc(C(=O)OCC(=O)Nc2ccc(S(N)(=O)=O)cc2)c2ccccc2c1=O,i,0.49,i,i,i,i,nt,nt,nt,nt
O=C(CCCC(=O)N(CC(=O)NC1CCCCC1)c1ccc(F)cc1)Nc1ccccn1,i,-1.4,i,i,i,i,nt,nt,nt,nt
Cc1nnsc1NC(=O)OCC(C)(C)C,i,2.2,i,i,i,i,nt,nt,nt,nt
COC(=O)C1=CN(C2CC2)C=C(C(=O)OC)C1c1ccc(C(=O)OC)cc1,i,-0.49,i,i,i,i,nt,nt,nt,nt
COc1cccc(OCCCOc2ccccc2C(C)C)c1,i,-1.5,i,i,i,-6.9*,i,i,i,i
COc1ccccc1N1CCSC1C(N)=O (centres undefined),i,1.1,i,i,i,-7.1*,i,i,i,i
CCCCn1c(SCC(=O)Nc2cccc(OC)c2)nc2ccc(N3CCOCC3)cc2c1=O,i,-1.8,i,i,i,-5.2*,i,i,i,i
O=C(NC(=S)NCC1CCCO1)c1ccco1 (centres undefined),i,1.1,i,i,i,-25*,i,i,i,i
C#CCOCCOCCOCCNc1nc(N2CCN(C(=O)[C@H](Cc3ccc(O)cc3)n3cc([C@@H](N)C(C)CC)nn3)CC2)nc(N2CCN(C(=O)[C@H](CCCCN)n3cc([C@@H](N)CO)nn3)CC2)n1 (some centres undefined),i,-0.36,i,i,i,i,nt,nt,nt,nt
O=C(CCNC(=O)c1ccccc1Cl)Nc1nc(-c2ccc(F)cc2)cs1,i,0.34,i,i,i,-5.5*,i,i,i,i
O=C(Cn1cnc2c(oc3ccccc32)c1=O)c1ccccc1,i,-2.3,i,i,i,-8.2*,i,i,i,i
SMILES,RGS4 act,Kir21 block,MrgX1 agonist,RGS4 inh,MrgX1 allo act,MrgX1 antag,MrgX1 antag conf,HEK293 Ca flux,HEK293 Ca counter,HEK293 Ca cntr2
COc1ccc(-c2csc(NC(=O)c3ccccc3NS(=O)(=O)c3ccc(F)c(F)c3)n2)cc1,i,-0.67,i,i,i,-6.5*,63%*,i,i,51*
Cc1oc(CC(C)C)cc1C(N)=O,i,2.2,i,i,i,i,nt,nt,nt,nt
COc1ccc(N(C)C(=O)Cn2c(=O)oc3ccccc32)c(OC)c1,i,0.29,i,i,i,i,nt,nt,nt,nt
CCCCCCCCCCOC(=O)Cn1c(COc2ccccc2)[n+](C)c2ccccc21,-9.3*,-13*,i,i,i,-10*,i,i,i,i
COCC(=O)Nc1cc(Cl)ccc1C,i,0.01,i,i,i,i,nt,nt,nt,nt
CCCSCC(=O)Nc1ncc2c(n1)-c1ccccc1CC2,i,-1.3,i,i,i,-4.7*,75%*,i,i,i
Cc1ccc(NC(=O)Cc2ccc(-c3ccccc3)cc2)nc1,i,0.99,i,i,i,-8.1*,i,i,i,i
CC12CCC(C/C1=N/O)C2(C)C (centres undefined),i,0.16,i,i,i,i,nt,nt,nt,nt
COc1ccc(C(=O)NC(C)c2ccc(-n3ccnc3)cc2)c(OC)c1 (centres undefined),i,-0.32,i,i,i,-10*,i,i,i,i
COc1ccc(C2SCCN2S(=O)(=O)c2ccc(F)cc2)cc1OC (centres undefined),i,-0.54,i,i,i,i,nt,nt,nt,nt

# Assay outcomes: PubChem, Johns Hopkins Ion Channel Center
